The source of these data is ChEMBL document CHEMBL2401672, “2-[(3aR,4R,5S,7aS)-5-{(1S)-1-[3,5-bis(trifluoromethyl)phenyl]-2-hydroxyethoxy}-4-(2-methylphenyl)octahydro-2H-isoindol-2-yl]-1,3-oxazol-4(5H)-one: a potent human NK1 receptor antagonist with multiple clearance pathways” (J Med Chem, 2013).

Active and inactive are the calls of the source. The rule behind the calls is not given here.

One data set addresses T1, Neuromedin-K receptor (Homo sapiens, UniProt P29371).
T1 sequence (P29371 whole entry): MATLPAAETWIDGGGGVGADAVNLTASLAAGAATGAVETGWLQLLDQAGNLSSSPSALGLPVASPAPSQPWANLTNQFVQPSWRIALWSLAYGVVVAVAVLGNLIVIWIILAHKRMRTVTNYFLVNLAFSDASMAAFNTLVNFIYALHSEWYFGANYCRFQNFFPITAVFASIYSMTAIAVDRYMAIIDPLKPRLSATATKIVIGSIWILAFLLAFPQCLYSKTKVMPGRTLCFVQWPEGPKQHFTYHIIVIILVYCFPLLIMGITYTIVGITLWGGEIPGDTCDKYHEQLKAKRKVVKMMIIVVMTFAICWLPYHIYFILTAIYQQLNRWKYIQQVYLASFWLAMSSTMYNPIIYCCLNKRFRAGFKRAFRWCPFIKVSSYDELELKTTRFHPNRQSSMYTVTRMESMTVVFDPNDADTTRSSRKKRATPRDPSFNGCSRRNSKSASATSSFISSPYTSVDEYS
Description: Binding affinity to human NK3 receptor.

In a further data set the target is T2, Substance-K receptor (Homo sapiens, UniProt P21452).
T2 sequence (P21452 whole entry): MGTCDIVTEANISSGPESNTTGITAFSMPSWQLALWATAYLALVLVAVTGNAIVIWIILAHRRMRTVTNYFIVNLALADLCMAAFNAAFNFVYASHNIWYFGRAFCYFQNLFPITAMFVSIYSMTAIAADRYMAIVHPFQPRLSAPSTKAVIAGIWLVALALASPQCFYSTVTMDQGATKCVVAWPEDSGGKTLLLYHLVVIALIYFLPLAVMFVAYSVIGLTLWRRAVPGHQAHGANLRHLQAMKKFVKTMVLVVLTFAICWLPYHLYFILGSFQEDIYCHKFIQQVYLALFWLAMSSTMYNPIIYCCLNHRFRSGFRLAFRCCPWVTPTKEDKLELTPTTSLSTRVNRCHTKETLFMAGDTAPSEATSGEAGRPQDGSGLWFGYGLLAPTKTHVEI
Description: Binding affinity to human NK2 receptor.

For data set [1], the system named is Rhesus monkey. Description: Ex vivo NK1 receptor occupancy in rhesus monkey brain assessed as concentration required for 90% occupancy at 67 nM plasma concentration by PET imaging analysis. In kind it is functional, Macaca mulatta.
For data set [2], the system named is Rhesus monkey. Description: Ex vivo NK1 receptor occupancy in rhesus monkey brain assessed as concentration required for 50% occupancy at 13 nM plasma concentration by PET imaging analysis. In kind it is functional, Macaca mulatta.
In data set [3] the target is T3, Substance-P receptor (Homo sapiens, UniProt P25103). Description: Antagonist activity at human NK1 receptor expressed in CHO cells assessed as IP1 generation measured as remaining substance P response at 100 nM.
Data set [4] relates to Gerbillinae. Description: Antagonist activity at NK1 receptor in iv dosed gerbil assessed as inhibition of GR73632-induced foot tapping. In kind it is functional, organism-based. Put shortly: (§1)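 Gerbils received the antagonist iv 1 h before central administration of the NK1 agonist GR73632. Hind-foot tapping was scored. ID50 (mg/kg) was derived for blockade of tapping, and plasma and brain IC50 (nM) were derived from drug levels at 1 h […].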

In data set [5] the test system is Gerbillinae. Description: Antagonist activity at NK1 receptor in iv dosed gerbil brain assessed as inhibition of GR73632-induced foot tapping after 1 hr. In kind it is functional, organism-based. In a few lines: as §1
A short description of data set [6]: Oral bioavailability in rat at 2 mg/kg. Type of data set: ADME, organism-based. The following applies: in vivo. In a few lines:
(§2)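 Rat PK used 1 mg/kg iv and 2 mg/kg po, while dog and monkey received 0.5 mg/kg iv and 1 mg/kg po. Oral dosing was given as a solution, either in ethanol/PEG400/water (20:40:40, v/v/v) or in Inwittor 742/Tween 80, depending on the compound. Plasma CLp, Vdss, t1/2 and F% were derived from these studies.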

Data set [7] concerns Gerbillinae. Description: Antagonist activity at NK1 receptor in iv dosed gerbil assessed as inhibition of GR73632-induced foot tapping after 1 hr. In kind it is functional. The following applies: read-out: ID50 (the source's name). Put shortly: as §1
For data set [8], the target named is T4, Nuclear receptor subfamily 1 group I member 2 (Homo sapiens, UniProt O75469).
T4 sequence (O75469 whole entry): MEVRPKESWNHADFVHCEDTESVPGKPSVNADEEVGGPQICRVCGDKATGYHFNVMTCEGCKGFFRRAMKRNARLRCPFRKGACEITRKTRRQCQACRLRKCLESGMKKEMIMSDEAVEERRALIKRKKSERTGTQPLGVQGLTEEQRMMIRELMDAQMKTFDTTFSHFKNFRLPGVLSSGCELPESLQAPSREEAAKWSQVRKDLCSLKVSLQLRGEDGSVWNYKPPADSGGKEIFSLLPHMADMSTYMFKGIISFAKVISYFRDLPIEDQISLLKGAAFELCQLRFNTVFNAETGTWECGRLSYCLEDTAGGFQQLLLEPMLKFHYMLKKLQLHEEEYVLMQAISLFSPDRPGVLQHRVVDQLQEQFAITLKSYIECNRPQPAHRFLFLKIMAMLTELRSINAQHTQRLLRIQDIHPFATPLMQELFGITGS
Description: Agonist activity at human PXR at 3.4 uM relative to rifampicin. In a few lines: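 PXR agonism was measured in human hepatocytes with test compound at 3.4 μM, and the response was expressed as % relative to rifampicin.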

Data set [9] can be described thus: Oral bioavailability in dog 1 mg/kg. In kind it is ADME, organism-based, Canis lupus familiaris. To be noted: in vivo. In a few lines:
as §2

A short description of data set [10]: Metabolic stability in human hepatocytes assessed as compound remaining at 1 uM after 24 hrs. In kind it is ADME, cell-based, Hepatocyte. To be noted: read-out: Stability. In a few lines: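 Tritium-labelled compound at 1 μM was incubated with cultured human hepatocytes (300 000 cells per incubation) for 24 h, followed by metabolite profiling.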
Data set [11] is described as follows: Volume of distribution at steady state in rat at 1 mg/kg, iv and 2 mg/kg, po. In kind it is ADME, organism-based. To be noted: in vivo, read-out: Vdss. Put shortly: as §2
Data set [12] can be described thus: Plasma clearance in dog at 0.5 mg/kg, iv and 1 mg/kg, po. In kind it is ADME, organism-based, Canis lupus familiaris. Put shortly:
as §2

In a further data set the target is Cytochrome P450 3A4 (Homo sapiens, UniProt P08684). Description: Inhibition of human CYP3A4. In kind it is ADME.
Data set [13] can be described thus: Plasma clearance in monkey at 0.5 mg/kg, iv and 1 mg/kg, po. In kind it is ADME, organism-based, Macaca mulatta. To be noted: rhesus monkey. Put shortly:
as §2

Data set [14] can be described thus: Oral bioavailability in monkey 1 mg/kg. Type of data set: ADME, organism-based, Macaca mulatta. The following applies: rhesus monkey, in vivo. Put shortly: as §2
The target of data set [15] is T3, Substance-P receptor. Description: Displacement of [125I]substance P from human NK1 receptor expressed in CHO cells in presence of human serum. In kind it is cell-based. In a few lines:
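Inhibition of [¹²⁵I]substance P binding to human NK1 receptor in vitro, with 50% human serum added to the binding medium; IC₅₀ (nM) derived.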
For orientation: Displacement assays read how much labelled ligand stays bound in the presence of the test substance.

Data set [16] can be described thus: Volume of distribution at steady state in monkey at 0.5 mg/kg, iv and 1 mg/kg, po. Type of data set: ADME, organism-based, Macaca mulatta. To be noted: rhesus monkey, in vivo, read-out: Vdss. Put shortly: as §2
Data set [17] in a line: Plasma clearance in rat at 1 mg/kg, iv and 2 mg/kg, po. In kind it is ADME, organism-based. Put shortly:
as §2

Data set [18] deals with Gerbillinae. Description: Antagonist activity at NK1 receptor in iv dosed gerbil plasma assessed as inhibition of GR73632-induced foot tapping after 1 hr. In kind it is functional, organism-based. In a few lines: as §1
For a further data set, the target named is Cytochrome P450 2D6 (Homo sapiens, UniProt P10635). Description: Inhibition of human CYP2D6. Type of data set: ADME.
Another data set deals with Cytochrome P450 2C9 (Homo sapiens, UniProt P11712). Description: Inhibition of human CYP2C9. In kind it is ADME.
The target in a further data set is T5, Cytochrome P450 2C8 (Homo sapiens, UniProt P10632).
T5 sequence (P10632 whole entry): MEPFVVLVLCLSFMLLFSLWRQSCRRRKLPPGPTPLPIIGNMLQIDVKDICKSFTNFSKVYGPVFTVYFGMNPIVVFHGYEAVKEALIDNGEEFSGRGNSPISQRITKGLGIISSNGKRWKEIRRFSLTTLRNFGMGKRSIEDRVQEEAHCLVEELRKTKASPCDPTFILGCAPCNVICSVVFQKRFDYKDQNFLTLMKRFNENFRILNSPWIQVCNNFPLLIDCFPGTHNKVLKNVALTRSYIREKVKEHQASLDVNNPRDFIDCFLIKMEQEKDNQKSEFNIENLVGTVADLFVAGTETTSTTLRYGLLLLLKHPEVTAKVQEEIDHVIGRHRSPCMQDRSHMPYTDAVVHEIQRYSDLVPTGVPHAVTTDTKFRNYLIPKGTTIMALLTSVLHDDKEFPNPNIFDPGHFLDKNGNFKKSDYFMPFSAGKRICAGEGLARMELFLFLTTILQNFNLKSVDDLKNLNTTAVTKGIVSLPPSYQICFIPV
Description: Inhibition of human CYP2C8. In kind it is ADME.

Data set [19] can be described thus: Half life in rat at 1 mg/kg, iv and 2 mg/kg, po. In kind it is ADME, organism-based. The following applies: in vivo. In a few lines: as §2
The nature of data set [20]: Half life in monkey at 0.5 mg/kg, iv and 1 mg/kg, po. In kind it is ADME, organism-based, Macaca mulatta. To be noted: rhesus monkey, in vivo. Put shortly:
as §2

A short description of data set [21]: Half life in dog at 0.5 mg/kg, iv and 1 mg/kg, po. The following applies: in vivo. Type of data set: ADME, organism-based, Canis lupus familiaris. In a few lines:
as §2

A short description of data set [22]: Volume of distribution at steady state in dog at 0.5 mg/kg, iv and 1 mg/kg, po. Type of data set: ADME, organism-based, Canis lupus familiaris. The following applies: in vivo, read-out: Vdss. In a few lines: as §2

T3 sequence (P25103 whole entry): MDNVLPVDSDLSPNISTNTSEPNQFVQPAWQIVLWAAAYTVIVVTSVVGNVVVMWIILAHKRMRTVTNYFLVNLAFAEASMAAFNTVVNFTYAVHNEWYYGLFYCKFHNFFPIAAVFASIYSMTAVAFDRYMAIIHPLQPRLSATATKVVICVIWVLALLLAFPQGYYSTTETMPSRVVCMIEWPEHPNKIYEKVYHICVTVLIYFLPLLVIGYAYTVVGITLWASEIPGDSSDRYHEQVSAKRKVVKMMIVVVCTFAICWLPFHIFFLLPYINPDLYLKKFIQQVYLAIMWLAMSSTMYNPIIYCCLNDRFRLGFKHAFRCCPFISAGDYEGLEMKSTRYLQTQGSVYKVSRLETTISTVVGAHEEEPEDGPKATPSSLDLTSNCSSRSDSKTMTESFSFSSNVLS
Cytochrome P450 2C9, sequence (P11712 whole entry): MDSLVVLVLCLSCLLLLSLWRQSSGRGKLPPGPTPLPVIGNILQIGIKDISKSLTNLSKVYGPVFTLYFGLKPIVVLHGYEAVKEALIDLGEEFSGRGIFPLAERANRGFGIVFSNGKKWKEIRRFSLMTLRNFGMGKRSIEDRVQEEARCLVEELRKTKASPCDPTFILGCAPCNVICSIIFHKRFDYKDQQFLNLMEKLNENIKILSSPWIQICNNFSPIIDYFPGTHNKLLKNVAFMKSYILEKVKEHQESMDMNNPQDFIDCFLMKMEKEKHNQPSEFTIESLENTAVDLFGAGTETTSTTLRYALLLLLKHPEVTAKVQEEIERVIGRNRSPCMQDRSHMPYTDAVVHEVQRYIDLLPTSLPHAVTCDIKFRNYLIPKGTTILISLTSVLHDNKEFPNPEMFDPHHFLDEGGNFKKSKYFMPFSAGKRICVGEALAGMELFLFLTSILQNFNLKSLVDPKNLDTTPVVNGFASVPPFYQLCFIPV
Cytochrome P450 2D6, sequence (P10635 whole entry): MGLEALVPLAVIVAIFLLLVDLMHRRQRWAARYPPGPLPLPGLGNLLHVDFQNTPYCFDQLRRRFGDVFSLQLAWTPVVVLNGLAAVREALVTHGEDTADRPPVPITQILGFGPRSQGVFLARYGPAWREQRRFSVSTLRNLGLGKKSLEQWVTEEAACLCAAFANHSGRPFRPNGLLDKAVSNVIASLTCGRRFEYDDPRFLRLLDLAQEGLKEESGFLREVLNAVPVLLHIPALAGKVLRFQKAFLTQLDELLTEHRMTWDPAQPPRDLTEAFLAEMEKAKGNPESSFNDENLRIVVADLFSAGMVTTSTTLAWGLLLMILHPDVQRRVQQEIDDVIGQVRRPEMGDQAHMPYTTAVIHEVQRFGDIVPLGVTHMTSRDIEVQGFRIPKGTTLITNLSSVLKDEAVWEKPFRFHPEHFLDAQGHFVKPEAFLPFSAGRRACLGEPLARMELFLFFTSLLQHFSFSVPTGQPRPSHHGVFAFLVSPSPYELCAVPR
Cytochrome P450 3A4, sequence (P08684 whole entry): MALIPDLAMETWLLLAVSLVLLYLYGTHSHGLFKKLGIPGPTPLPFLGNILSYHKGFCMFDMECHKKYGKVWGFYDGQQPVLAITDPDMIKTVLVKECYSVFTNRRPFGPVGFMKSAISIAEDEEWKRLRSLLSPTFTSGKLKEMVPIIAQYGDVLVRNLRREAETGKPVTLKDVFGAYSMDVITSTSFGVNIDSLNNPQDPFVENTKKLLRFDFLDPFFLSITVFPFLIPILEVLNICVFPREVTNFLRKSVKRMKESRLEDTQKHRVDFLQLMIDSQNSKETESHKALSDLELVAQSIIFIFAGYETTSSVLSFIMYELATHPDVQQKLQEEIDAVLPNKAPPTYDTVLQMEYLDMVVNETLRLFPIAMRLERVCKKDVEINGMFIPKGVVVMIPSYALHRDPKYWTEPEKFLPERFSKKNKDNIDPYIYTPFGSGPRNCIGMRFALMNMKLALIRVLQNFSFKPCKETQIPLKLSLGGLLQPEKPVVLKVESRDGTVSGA

With `C[C@@H](O[C@H]1CC[C@@H]2CN(C3=CC(=O)CC3)C[C@H]2[C@@H]1c1ccc(F)cc1)c1cc(C(F)(F)F)cc(C(F)(F)F)c1` [SERLOPITANT], the IC50 (in general, the concentration at which inhibition is half-maximal) stood at 2.4 µM at Neuromedin-K receptor, 2.4 µM on Substance-K receptor and 0.0077 µM in the data set on Gerbillinae [5]. For the same compound, the Occ90 in the data set on Rhesus monkey [1] is 67 nM. The Occ50 with Rhesus monkey [2] was determined as 9 nM. The residual activity at Substance-P receptor [3] worked out at 5%. Moreover, in the data set with Gerbillinae [4], the inhibition result was “Active”. Besides, the bioavailability (usually the share of a dose that reaches the circulation, judged against a reference dose that is usually intravenous) in data set [6] turned out to be 40%. Also, in the data set on Gerbillinae [7], the ED50 amounted to 0.08 mg/kg.

As to `Cc1ccccc1[C@H]1[C@@H]2CN(C3=NC(=O)CO3)C[C@H]2CC[C@@H]1O[C@H](CO)c1cc(C(F)(F)F)cc(C(F)(F)F)c1`, the Activity in [8] is 14%. Moreover, the IC50 at Neuromedin-K receptor is 2.5 µM; on Substance-K receptor it was 7.2 µM; against Cytochrome P450 3A4 it was 15 µM; at Substance-P receptor [15], 0.00075 µM; in the data set on Gerbillinae [5], 0.008 µM; in the data set with Gerbillinae [18], 0.005 µM. Moreover, the results for the IC50 at Cytochrome P450 2D6, against Cytochrome P450 2C9 and against Cytochrome P450 2C8 were 61 µM, 41 µM and 21 µM, respectively. The values for the bioavailability in data set [9], in data set [14] and in data set [6] were 38%, 66% and 92%, respectively. Further, the remaining at 24 h, 1 µM in data set [10] was 68%. The Vd in data set [11] came out at 3.1 L/kg; in [16], 5.7 L/kg; in [22], 1.2 L/kg. Also, the clearance was found to be 1.4 mL/min/kg in data set [12], 8 mL/min/kg in data set [13] and 7.5 mL/min/kg in data set [17]. Besides, the Occ90 in the data set with Rhesus monkey [1] amounted to 22 nM. Besides, the Occ50 in the data set on Rhesus monkey [2] is recorded as 13 nM. Also, the residual activity at Substance-P receptor [3] was determined as 3%. In the data set on Gerbillinae [4], the inhibition result is “Active”. The half-life – broadly, how long it takes for the measured level to halve – is 4.7 h in data set [19], 13 h in data set [20] and 11 h in data set [21]. Further, the ED50 in the data set on Gerbillinae [7] turned out to be 0.03 mg/kg.
